Tests used:
[1] = molecular target: Tyrosine-protein kinase BTK (Homo sapiens) (UniProt Q06187); assay: Inhibition of BTK (unknown origin) at 10 uM relative to control
Method in brief: (§1)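 Single-point screen of each compound against a panel of 59 protein kinases, at 1 or 10 μM. The panel data are also summarised as a rescaled geometric mean selectivity score.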

[2] = molecular target: Calcium/calmodulin-dependent protein kinase type 1 (Homo sapiens) (UniProt Q14012); assay: Inhibition of CAMK1 (unknown origin) at 10 uM relative to control; method in brief: as §1
[3] = molecular target: Calcium/calmodulin-dependent protein kinase kinase 2 (Homo sapiens) (UniProt Q96RR4); assay: Inhibition of CAMKKb (unknown origin) at 10 uM relative to control; method in brief: as §1
[4] = molecular target: CDK2/Cyclin A2 (Homo sapiens) (UniProt P24941+P20248); assay: Inhibition of CDK2/cyclinA (unknown origin) at 10 uM relative to control; type: protein-complex assay; method in brief: as §1
[5] = molecular target: Casein kinase I (Homo sapiens) (UniProt Q9HCP0+P78368+P48730+P49674+P48729); assay: Inhibition of CK1 (unknown origin) at 10 uM relative to control; type: protein assay; method in brief: as §1
[6] = molecular target: Casein kinase 2 (Homo sapiens) (UniProt P67870+P68400+P19784+Q8NEV1); assay: Inhibition of CK2 (unknown origin) at 10 uM relative to control; type: protein assay; method in brief: as §1
[7] = molecular target: Mitogen-activated protein kinase 1 (Homo sapiens) (UniProt P28482); assay: Inhibition of ERK2 (unknown origin) at 10 uM relative to control; method in brief: as §1
[8] = molecular target: Fibroblast growth factor receptor 1 (Homo sapiens) (UniProt P11362); assay: Inhibition of FGFR1 (unknown origin) at 10 uM relative to control; method in brief: as §1
[9] = molecular target: Homeodomain-interacting protein kinase 2 (Homo sapiens) (UniProt Q9H2X6); assay: Inhibition of HIPK2 (unknown origin) at 10 uM relative to control; method in brief: as §1
[10] = molecular target: T1, Inhibitor of nuclear factor kappa-B kinase subunit beta (Homo sapiens) (UniProt O14920); assay: Inhibition of IKKb (unknown origin) at 10 uM relative to control; method in brief: as §1
T1 sequence (whole entry): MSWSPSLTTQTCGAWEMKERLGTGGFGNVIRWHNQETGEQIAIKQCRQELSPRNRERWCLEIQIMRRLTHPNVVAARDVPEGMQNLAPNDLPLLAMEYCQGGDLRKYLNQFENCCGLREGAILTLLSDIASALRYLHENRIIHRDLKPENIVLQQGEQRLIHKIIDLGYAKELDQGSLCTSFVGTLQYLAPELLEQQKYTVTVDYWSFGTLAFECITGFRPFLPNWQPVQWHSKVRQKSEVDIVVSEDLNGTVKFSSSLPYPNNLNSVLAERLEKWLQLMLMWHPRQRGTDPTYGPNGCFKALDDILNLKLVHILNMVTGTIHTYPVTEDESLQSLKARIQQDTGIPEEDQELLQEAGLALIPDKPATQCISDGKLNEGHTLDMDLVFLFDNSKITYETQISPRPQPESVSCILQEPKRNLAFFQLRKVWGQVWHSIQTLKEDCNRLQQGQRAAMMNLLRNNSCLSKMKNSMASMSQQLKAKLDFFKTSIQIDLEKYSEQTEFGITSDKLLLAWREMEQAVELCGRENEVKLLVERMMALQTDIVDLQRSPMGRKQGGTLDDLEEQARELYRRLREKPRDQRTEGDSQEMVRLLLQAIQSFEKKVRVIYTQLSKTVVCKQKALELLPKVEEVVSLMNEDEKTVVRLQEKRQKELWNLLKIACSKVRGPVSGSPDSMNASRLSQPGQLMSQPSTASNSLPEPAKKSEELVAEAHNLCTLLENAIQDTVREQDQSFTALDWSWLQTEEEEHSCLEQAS

[11] = molecular target: Insulin receptor-related protein (Homo sapiens) (UniProt P14616); assay: Inhibition of IRR (unknown origin) at 10 uM relative to control; method in brief: as §1
[12] = molecular target: Tyrosine-protein kinase Lck (Homo sapiens) (UniProt P06239); assay: Inhibition of Lck (unknown origin) at 10 uM relative to control; method in brief: as §1
[13] = molecular target: MAP kinase-interacting serine/threonine-protein kinase 1 (Homo sapiens) (UniProt Q9BUB5); assay: Inhibition of MNK1 (unknown origin) at 10 uM relative to control
Method in brief: (§2)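 Single-concentration screen of each compound against a 59-protein-kinase panel, run at 10 µM or 1 µM. Activity relative to control is shown as a heat map across the panel.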

[14] = molecular target: T2, Serine/threonine-protein kinase Nek2 (Homo sapiens) (UniProt P51955); assay: Inhibition of NEK2a (unknown origin) at 10 uM relative to control; method in brief: as §2
T2 sequence (whole entry): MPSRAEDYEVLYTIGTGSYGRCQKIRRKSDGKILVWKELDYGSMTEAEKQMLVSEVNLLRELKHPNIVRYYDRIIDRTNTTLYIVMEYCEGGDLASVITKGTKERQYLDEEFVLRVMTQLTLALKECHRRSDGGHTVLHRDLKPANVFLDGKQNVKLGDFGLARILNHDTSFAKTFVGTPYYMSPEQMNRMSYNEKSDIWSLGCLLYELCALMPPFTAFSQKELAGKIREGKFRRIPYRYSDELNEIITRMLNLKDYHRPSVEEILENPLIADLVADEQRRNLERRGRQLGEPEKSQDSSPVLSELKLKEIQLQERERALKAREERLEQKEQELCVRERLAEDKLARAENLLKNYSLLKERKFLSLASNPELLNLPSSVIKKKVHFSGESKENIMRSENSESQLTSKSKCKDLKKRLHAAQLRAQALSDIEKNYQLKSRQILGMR

[15] = molecular target: Phosphorylase kinase (Homo sapiens) (UniProt P15735+P46020+P46019+Q93100+Q16816); assay: Inhibition of PHK (unknown origin) at 10 uM relative to control; type: protein-complex assay; method in brief: as §2
[16] = molecular target: Rho-associated protein kinase 2 (Homo sapiens) (UniProt O75116); assay: Inhibition of ROCK2 (unknown origin) at 10 uM relative to control; method in brief: as §2
[17] = molecular target: Ribosomal protein S6 kinase alpha-1 (Homo sapiens) (UniProt Q15418); assay: Inhibition of RSK1 (unknown origin) at 10 uM relative to control; method in brief: as §2
[18] = molecular target: SRSF protein kinase 1 (Homo sapiens) (UniProt Q96SB4); assay: Inhibition of SRPK1 (unknown origin) at 10 uM relative to control
Method in brief: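 Single-concentration screen across a panel of 59 protein kinases, with each compound tested at one fixed concentration. The read-out is residual kinase activity relative to control. Panel results are also condensed into a rescaled geometric mean (RGM) selectivity score.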

Chain of Mitogen-activated protein kinase 1 (Homo sapiens) (P28482 whole entry): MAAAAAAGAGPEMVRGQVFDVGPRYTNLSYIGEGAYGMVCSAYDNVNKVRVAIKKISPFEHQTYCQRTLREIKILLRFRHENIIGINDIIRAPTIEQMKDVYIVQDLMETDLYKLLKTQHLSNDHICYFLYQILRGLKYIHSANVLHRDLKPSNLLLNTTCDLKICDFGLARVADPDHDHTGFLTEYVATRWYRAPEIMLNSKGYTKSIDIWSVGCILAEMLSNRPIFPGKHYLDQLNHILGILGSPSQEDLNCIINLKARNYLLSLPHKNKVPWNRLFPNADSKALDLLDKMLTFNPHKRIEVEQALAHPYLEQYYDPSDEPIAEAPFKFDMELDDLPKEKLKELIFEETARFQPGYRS
Chain of Homeodomain-interacting protein kinase 2 (Homo sapiens) (Q9H2X6 whole entry, looked up): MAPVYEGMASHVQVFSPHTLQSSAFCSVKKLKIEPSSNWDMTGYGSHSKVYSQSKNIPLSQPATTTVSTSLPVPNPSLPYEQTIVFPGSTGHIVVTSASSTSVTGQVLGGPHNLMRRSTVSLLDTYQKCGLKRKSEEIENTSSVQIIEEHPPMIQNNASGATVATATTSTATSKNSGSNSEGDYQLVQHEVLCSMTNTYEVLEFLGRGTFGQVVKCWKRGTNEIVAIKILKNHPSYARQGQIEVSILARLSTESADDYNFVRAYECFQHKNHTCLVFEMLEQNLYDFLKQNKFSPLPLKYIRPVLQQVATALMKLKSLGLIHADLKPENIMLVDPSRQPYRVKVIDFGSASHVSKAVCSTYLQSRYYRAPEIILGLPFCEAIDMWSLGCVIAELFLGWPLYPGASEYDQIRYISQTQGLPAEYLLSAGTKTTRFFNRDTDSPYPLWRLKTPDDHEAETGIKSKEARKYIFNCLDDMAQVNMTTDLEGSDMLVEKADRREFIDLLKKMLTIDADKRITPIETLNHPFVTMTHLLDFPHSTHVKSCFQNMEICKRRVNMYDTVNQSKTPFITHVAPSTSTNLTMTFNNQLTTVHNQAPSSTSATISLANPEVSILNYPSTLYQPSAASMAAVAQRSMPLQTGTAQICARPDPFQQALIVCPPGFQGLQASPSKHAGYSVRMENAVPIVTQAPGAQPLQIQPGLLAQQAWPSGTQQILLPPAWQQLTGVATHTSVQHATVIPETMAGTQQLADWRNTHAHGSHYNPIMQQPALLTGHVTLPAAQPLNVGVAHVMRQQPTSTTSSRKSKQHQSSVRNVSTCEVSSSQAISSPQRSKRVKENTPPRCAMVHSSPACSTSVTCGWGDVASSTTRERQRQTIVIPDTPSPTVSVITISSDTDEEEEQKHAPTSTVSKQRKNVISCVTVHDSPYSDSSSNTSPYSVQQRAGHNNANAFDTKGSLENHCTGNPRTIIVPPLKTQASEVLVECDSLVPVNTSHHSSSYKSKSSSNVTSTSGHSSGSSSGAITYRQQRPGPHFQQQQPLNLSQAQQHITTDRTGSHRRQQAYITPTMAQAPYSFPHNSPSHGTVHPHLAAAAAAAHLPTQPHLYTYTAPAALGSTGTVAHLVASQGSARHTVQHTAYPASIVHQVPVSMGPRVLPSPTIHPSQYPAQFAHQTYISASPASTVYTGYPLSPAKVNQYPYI
Chain of Ribosomal protein S6 kinase alpha-1 (Homo sapiens) (Q15418 whole entry): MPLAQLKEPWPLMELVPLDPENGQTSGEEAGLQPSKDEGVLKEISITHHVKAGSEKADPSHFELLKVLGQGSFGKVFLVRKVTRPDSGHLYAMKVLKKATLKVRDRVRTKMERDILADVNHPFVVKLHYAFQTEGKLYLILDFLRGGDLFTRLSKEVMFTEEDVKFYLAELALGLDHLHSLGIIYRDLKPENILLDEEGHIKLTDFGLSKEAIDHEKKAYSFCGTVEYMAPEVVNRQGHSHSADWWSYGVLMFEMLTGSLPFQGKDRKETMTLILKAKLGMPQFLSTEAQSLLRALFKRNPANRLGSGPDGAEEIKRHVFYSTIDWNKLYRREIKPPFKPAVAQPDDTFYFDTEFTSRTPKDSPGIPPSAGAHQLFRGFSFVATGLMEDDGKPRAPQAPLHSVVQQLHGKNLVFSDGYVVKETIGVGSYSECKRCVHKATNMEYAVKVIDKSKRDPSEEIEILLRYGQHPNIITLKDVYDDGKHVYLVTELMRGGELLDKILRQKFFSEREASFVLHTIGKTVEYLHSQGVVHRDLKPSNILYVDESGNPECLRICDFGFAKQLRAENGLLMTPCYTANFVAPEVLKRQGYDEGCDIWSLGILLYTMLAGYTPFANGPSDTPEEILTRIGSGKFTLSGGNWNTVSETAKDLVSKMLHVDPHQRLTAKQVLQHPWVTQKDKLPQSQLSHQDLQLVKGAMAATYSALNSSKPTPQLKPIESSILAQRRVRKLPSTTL
Chain of Rho-associated protein kinase 2 (Homo sapiens) (O75116 whole entry, looked up): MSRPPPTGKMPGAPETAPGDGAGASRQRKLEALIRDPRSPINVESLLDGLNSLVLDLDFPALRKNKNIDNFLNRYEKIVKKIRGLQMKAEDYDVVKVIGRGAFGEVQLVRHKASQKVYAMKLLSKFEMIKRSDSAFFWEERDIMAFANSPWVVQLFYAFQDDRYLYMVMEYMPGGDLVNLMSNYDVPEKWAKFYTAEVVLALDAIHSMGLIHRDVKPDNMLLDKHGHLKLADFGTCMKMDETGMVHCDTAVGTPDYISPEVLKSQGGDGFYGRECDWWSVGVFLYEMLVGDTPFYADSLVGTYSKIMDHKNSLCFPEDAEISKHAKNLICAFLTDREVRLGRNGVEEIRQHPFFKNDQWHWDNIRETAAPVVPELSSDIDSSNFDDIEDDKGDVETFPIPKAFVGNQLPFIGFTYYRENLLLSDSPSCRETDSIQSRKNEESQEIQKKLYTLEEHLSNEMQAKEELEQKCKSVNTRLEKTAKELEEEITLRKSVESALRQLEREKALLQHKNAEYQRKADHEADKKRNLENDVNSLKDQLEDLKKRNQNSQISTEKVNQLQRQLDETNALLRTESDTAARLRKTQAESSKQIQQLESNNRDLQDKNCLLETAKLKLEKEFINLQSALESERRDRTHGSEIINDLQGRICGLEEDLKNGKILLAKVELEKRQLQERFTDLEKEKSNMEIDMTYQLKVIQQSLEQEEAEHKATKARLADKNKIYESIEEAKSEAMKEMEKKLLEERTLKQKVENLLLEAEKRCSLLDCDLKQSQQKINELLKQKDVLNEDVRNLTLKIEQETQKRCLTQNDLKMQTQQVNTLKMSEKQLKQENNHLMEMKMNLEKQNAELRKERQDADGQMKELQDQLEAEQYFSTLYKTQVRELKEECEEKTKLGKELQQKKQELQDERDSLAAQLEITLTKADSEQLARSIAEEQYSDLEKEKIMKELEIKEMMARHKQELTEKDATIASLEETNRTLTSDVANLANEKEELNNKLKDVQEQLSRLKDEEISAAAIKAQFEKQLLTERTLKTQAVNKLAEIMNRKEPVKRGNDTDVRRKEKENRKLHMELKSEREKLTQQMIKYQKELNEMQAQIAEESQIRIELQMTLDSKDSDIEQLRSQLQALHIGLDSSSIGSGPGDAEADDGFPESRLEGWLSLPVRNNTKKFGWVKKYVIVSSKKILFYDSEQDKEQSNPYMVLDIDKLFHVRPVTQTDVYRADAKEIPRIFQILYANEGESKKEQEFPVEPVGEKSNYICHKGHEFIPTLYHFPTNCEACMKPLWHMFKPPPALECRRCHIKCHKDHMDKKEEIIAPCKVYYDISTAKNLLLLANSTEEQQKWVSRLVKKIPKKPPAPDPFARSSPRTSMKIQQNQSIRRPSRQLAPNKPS
Chain of Tyrosine-protein kinase Lck (Homo sapiens) (P06239 2-509 limits assumed): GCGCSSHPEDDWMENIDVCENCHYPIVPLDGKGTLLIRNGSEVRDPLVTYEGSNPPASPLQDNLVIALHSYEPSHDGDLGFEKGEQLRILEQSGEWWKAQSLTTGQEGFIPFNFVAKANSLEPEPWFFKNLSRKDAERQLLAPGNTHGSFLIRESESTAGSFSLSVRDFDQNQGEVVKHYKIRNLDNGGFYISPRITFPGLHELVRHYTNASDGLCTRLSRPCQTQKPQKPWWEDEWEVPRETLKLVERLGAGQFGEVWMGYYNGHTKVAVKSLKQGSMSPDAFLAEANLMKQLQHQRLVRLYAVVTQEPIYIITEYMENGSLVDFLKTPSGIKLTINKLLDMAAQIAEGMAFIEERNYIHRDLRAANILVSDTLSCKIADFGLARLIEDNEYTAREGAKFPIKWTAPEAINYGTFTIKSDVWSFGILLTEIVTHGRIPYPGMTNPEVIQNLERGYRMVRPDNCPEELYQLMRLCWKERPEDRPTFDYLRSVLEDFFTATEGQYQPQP
Chain of Calcium/calmodulin-dependent protein kinase kinase 2 (Homo sapiens) (Q96RR4 2-588 limits assumed): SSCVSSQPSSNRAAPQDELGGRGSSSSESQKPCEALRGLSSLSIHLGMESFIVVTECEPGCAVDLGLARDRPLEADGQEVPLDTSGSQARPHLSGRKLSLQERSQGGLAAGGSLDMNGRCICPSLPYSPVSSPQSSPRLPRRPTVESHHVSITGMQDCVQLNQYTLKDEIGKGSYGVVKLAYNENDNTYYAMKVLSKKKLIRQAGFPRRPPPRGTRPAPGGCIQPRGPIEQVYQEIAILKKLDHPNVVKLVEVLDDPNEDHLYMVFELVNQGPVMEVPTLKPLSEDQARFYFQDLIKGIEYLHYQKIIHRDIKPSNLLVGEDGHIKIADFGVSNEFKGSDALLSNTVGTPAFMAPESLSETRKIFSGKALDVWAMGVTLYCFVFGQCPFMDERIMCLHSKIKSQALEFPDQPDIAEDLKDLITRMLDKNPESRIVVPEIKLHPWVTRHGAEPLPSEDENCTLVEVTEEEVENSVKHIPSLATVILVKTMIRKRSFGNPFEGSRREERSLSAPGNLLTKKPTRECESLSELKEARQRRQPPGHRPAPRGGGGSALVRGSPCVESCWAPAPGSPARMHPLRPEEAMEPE

Cc1n[nH]c2ccnc(NC3CCCCC3)c12
inhibition [1]: 70% | inhibition [2]: 13% | inhibition [3]: 46% | inhibition [4]: 86% | inhibition [5]: 27% | inhibition [6]: 45% | inhibition [7]: 29% | inhibition [8]: 69% | inhibition [9]: 38% | inhibition [10]: 29% | inhibition [11]: 70% | inhibition [12]: 13% | inhibition [13]: 0% | inhibition [14]: 0% | inhibition [15]: 60% | inhibition [16]: 79% | inhibition [17]: 59% | inhibition [18]: 10%

Cc1n[nH]c2ccnc(Nc3ccc4ncsc4c3)c12
inhibition [1]: 10% | inhibition [4]: 78% | inhibition [5]: 77% | inhibition [7]: 24% | inhibition [12]: 8% | inhibition [17]: 84% | inhibition [18]: 0%

Cc1n[nH]c2ccnc(Nc3ccccc3F)c12
inhibition [1]: 26% | inhibition [2]: 23% | inhibition [3]: 36% | inhibition [4]: 79% | inhibition [5]: 46% | inhibition [6]: 54% | inhibition [7]: 77% | inhibition [8]: 66% | inhibition [9]: 50% | inhibition [10]: 49% | inhibition [11]: 77% | inhibition [12]: 22% | inhibition [13]: 18% | inhibition [14]: 2% | inhibition [15]: 45% | inhibition [16]: 62% | inhibition [17]: 61% | inhibition [18]: 17%

Cc1n[nH]c2ccnc(OC3CCCCC3)c12
inhibition [1]: 40% | inhibition [2]: 41% | inhibition [3]: 72% | inhibition [4]: 86% | inhibition [5]: 86% | inhibition [6]: 41% | inhibition [7]: 66% | inhibition [8]: 84% | inhibition [9]: 56% | inhibition [10]: 35% | inhibition [11]: 66% | inhibition [12]: 47% | inhibition [13]: 12% | inhibition [14]: 0% | inhibition [15]: 82% | inhibition [16]: 92% | inhibition [17]: 84% | inhibition [18]: 20%
